According to ChEMBL document CHEMBL3734687, “Mechanism of action of antiepileptic ceramide from Red Sea soft coral Sarcophyton auritum” (2015):
Calls of active or inactive are those of the source. No cut-off for these calls is given here.

Experiments:
[1] = test system: Mus musculus; experiment: Anxiolytic activity in mouse assessed as increase in time spent in the light area at 1 mg/kg, ip measured for 3 mins by dark-light transition test; format: functional, organism-based
How it was run: (§1)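 Dark-light transition box in mice, 3 min session. Cumulative time spent in the light area was recorded. Diazepam reference at 1 mg/kg i.p. Antagonist arms were pretreated with bicuculline (0.1 mg/kg, i.p.) or ondansetron (1 mg/kg, i.p.) before the test agent. n = 6. One-way ANOVA with Bonferroni comparisons, P<0.05.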

[2] = test system: Mus musculus; experiment: Anxiolytic activity in mouse assessed as increase in time spent in the open arm at 1 mg/kg measured for 3 mins by elevated plus maze test relative to vehicle treated control; format: functional, organism-based
How it was run: (§2)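 Elevated plus maze in mice, 3 min screen. Read-out is percent of time spent in the open arms versus vehicle-treated mice. Diazepam reference at 1 mg/kg. Pretreatment with bicuculline (0.1 mg/kg, i.p.) or ondansetron (1 mg/kg, i.p.) preceded the test agent. n = 6/group. One-way ANOVA followed by Bonferroni, P<0.05.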

[3] = organism: Mus musculus; experiment: Anticonvulsant activity in mouse assessed as time to death post pentylenetetrazole challenge measured for 20 mins; format: functional
How it was run: (§3)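 Mice given an acute pentylenetetrazole challenge (70 mg/kg, i.p.). Time to death recorded over a 20 min observation. Some groups were pretreated with bicuculline (0.1 mg/kg, i.p.) or ondansetron (1 mg/kg, i.p.) before the test agent. n = 6 per group. One-way ANOVA with Bonferroni post-test, P<0.05.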

[4] = test system: Mus musculus; experiment: Anxiolytic activity in mouse assessed as increase in time spent in the open arm pretreated with 1 mg/kg, ip 5-HT3 receptor blocker ondansetron followed by compound administration measured for 3 mins by elevated plus maze test; format: functional, organism-based; how it was run: as §2
[5] = organism: Mus musculus; experiment: Anxiolytic activity in mouse assessed as increase in time spent in the light area measured for 3 mins by dark-light transition test; format: functional, organism-based; how it was run: as §1
[6] = test system: Mus musculus; experiment: Anxiolytic activity in mouse assessed as increase in time spent in the light area pretreated with 0.1 mg/kg, ip GABA-A blocker bicuculline followed by compound administration measured for 3 mins by dark-light transition test; format: functional, organism-based; how it was run: as §1
[7] = test system: Mus musculus; experiment: Anxiolytic activity in mouse assessed as increase in time spent in the light area pretreated with 1 mg/kg, ip 5-HT3 receptor blocker ondansetron followed by compound administration measured for 3 mins by dark-light transition test; format: functional, organism-based; how it was run: as §1
[8] = organism: Mus musculus; experiment: Anxiolytic activity in mouse assessed as increase in time spent in the open arm measured for 3 mins by elevated plus maze test relative to vehicle treated control; format: functional, organism-based; how it was run: as §2
[9] = test system: Mus musculus; experiment: Anxiolytic activity in mouse assessed as increase in time spent in the open arm pretreated with 0.1 mg/kg, ip GABA-A blocker bicuculline followed by compound administration measured for 3 mins by elevated plus maze test; format: functional, organism-based; how it was run: as §2
[10] = test system: Mus musculus; experiment: Anticonvulsant activity in mouse model of PTZ-induced seizures assessed as prolongation of death time post pentylenetetrazole challenge pretreated with 0.1 mg/kg, ip GABA-A blocker bicuculline followed by compound administration measured for 20 mins; format: functional, organism-based; how it was run: as §3
[11] = test system: Mus musculus; experiment: Anticonvulsant activity in mouse model of PTZ-induced seizures assessed as prolongation of death time post pentylenetetrazole challenge pretreated with 1 mg/kg, ip 5-HT3 receptor blocker ondansetron followed by compound administration measured for 20 mins; format: functional, organism-based; how it was run: as §3

Compound | Activity [1] | Activity [2] | Time [3] | Activity [4] | Activity [5] | Activity [6] | Activity [7] | Activity [8] | Activity [9] | Activity [10] | Activity [11]
CN1C(=O)CN=C(c2ccccc2)c2cc(Cl)ccc21 [DIAZEPAM] | Active | Active | 536 s |  |  |  |  |  |  |  | 
CCCCCCCCCCCCCC/C=C/C=C/[C@@H](O)[C@H](CO)NC(=O)CCCCCCCCCCCC |  |  | 911 s | Active | Active | inactive | Active | Active | inactive | inactive | Active
